# pIC50: −log10 of the molar value.
# Key:
# Type in all cases: functional
# Rattus norvegicus [1] = experiment: Percentage of nondisrupted animals selecting drug liver in 3 trained at 0.643 mg/kg; SDL
# Summary of the method: (§1)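 Rats and training are as above: male Sprague-Dawley, food-restricted, with training doses per drug group. Test drug was given ip in saline 30 min before extinction sessions. %SDL is the share of nondisrupted rats reaching 50 presses on the drug lever. A rat not completing 50 presses in 5 min was scored as disrupted.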
# Rattus norvegicus [2] = experiment: Number of animals tested to that of number of animals disrupted in S-1c trained at 0.643 mg/kg; Number of animals tested=12
# Rattus norvegicus [3] = experiment: Percentage of nondisrupted animals selecting drug liver in 3 trained at 0.857 mg/kg; SDL; summary of the method: as §1
# Rattus norvegicus [4] = experiment: Number of animals tested to that of number of animals disrupted in S-1c trained at 0.857 mg/kg; Number of animals tested=11
# Summary of the method: (§2)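 Drug-discrimination rats were male Sprague-Dawley, 175–200 g, kept at about 80% of free-feeding weight. They were trained against saline on (S)-1c·HCl 1.75 mg/kg, 3·HCl 1.71 mg/kg or (S)-amphetamine sulfate 1 mg/kg. Test drug was given ip in 0.9% saline at 1 mL/kg, 30 min before sessions run under extinction. A session ended at 50 presses on one lever; failing 50 presses within 5 min was scored as disrupted.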
# Rattus norvegicus [5] = experiment: Number of animals tested to that of number of animals disrupted in 3 trained at 0.108 mg/kg; Number of animals tested=8; summary of the method: as §2
# Rattus norvegicus [6] = experiment: Number of animals tested to that of number of animals disrupted in 3 trained at 1.286 mg/kg; Number of animals tested=8; summary of the method: as §2
# Rattus norvegicus [7] = organism: Rattus norvegicus; experiment: Inhibitory concentration against [3H]- 5-HT uptake in crude rat synaptosomes; details: Brain
# Summary of the method: (§3)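 Crude synaptosomes from male Sprague-Dawley rat tissue homogenised in ice-cold isotonic sucrose. Preincubated 5 min at 37 °C under aeration with pargyline (final 100 μM), then chilled. Tritiated transmitter added at 10 nM final and uptake run 5 min at 37 °C. Catecholamine buffer had 0.06 mM ascorbate. Filtered and counted by scintillation. 9–10 concentrations in triplicate, 3–4 experiments, four-parameter logistic fit for IC50 ± SEM.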
# Rattus norvegicus [8] = experiment: Percentage of nondisrupted animals selecting drug liver in S-1c trained at 0.429 mg/kg; SDL
# Rattus norvegicus [9] = experiment: Percentage of nondisrupted animals selecting drug liver in 3 trained at 1.286 mg/kg; SDL; summary of the method: as §1
# Rattus norvegicus [10] = experiment: Percentage of nondisrupted animals selecting drug liver in S-1c trained at 0.643 mg/kg; SDL
# Rattus norvegicus [11] = experiment: Percentage of nondisrupted animals selecting drug liver in 3 trained at 0.108 mg/kg; SDL; summary of the method: as §1
# Rattus norvegicus [12] = experiment: Percentage of nondisrupted animals selecting drug liver in S-1c trained at 0.108 mg/kg; SDL; summary of the method: as §1
# Rattus norvegicus [13] = experiment: Number of animals tested to that of number of animals disrupted in S-1c trained at 0.429 mg/kg; Number of animals tested=10; summary of the method: as §2
# Rattus norvegicus [14] = experiment: Number of animals tested to that of number of animals disrupted in 3 trained at 0.643 mg/kg; Number of animals tested=12; summary of the method: as §2
# Rattus norvegicus [15] = experiment: Percentage of nondisrupted animals selecting drug liver in S-1c trained at 0.857 mg/kg; SDL
# Rattus norvegicus [16] = organism: Rattus norvegicus; experiment: Inhibitory concentration against [3H]- DA uptake in crude rat synaptosomes; details: Brain; summary of the method: as §3
# Rattus norvegicus [17] = experiment: Percentage of nondisrupted animals selecting drug liver in S-1c trained at 0.215 mg/kg; SDL; summary of the method: as §1
# Rattus norvegicus [18] = experiment: Number of animals tested to that of number of animals disrupted in S-1c trained at 0.215 mg/kg; Number of animals tested=10; summary of the method: as §2
# Rattus norvegicus [19] = experiment: Number of animals tested to that of number of animals disrupted in 3 trained at 0.214 mg/kg; Number of animals tested=12; summary of the method: as §2
# Rattus norvegicus [20] = organism: Rattus norvegicus; experiment: Inhibitory concentration against [3H]- NE uptake in crude rat synaptosomes; details: Brain; summary of the method: as §3
# Rattus norvegicus [21] = experiment: Tested for drug-discrimination stimulus effect at 0.215 mg/kg in S-1c trained animals; 0.23-0.57
# Summary of the method: (§4)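 Male Sprague-Dawley rats (175–200 g) held at about 80% of free-feeding weight were trained on two levers to tell (S)-1c·HCl 1.75 mg/kg from saline. Test drugs were given in 0.9% saline, ip, 30 min before sessions run under extinction. A session ended at 50 presses on one lever, or was scored disrupted if not done within 5 min. %SDL counts nondisrupted rats. ED50 and 95% CI were derived by Litchfield–Wilcoxon.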
# Rattus norvegicus [22] = experiment: Number of animals tested to that of number of animals disrupted in S-1c trained at 0.108 mg/kg; Number of animals tested=7; summary of the method: as §2
# Rattus norvegicus [23] = experiment: Number of animals tested to that of number of animals disrupted in 3 trained at 0.857 mg/kg; Number of animals tested=12; summary of the method: as §2
# Rattus norvegicus [24] = experiment: Number of animals tested to that of number of animals disrupted in 3 trained at 0.429 mg/kg; Number of animals tested=12; summary of the method: as §2
# Rattus norvegicus [25] = experiment: Percentage of nondisrupted animals selecting drug liver in 3 trained at 0.429 mg/kg; SDL; summary of the method: as §1
# Rattus norvegicus [26] = experiment: Percentage of nondisrupted animals selecting drug liver in 3 trained at 0.214 mg/kg; SDL; summary of the method: as §1
# Rattus norvegicus [27] = organism: Rattus norvegicus; experiment: Tested for drug-discrimination stimulus effect in S-1c trained rats; summary of the method: as §4
smiles,measurement,setting,value
CC(N)Cc1ccc2c(c1)OCC2 (configuration not stated),SDL,Rattus norvegicus [1],100%
same,Activity,Rattus norvegicus [2],4
same,SDL,Rattus norvegicus [3],90%
same,Activity,Rattus norvegicus [4],5
same,Activity,Rattus norvegicus [5],6
same,Activity,Rattus norvegicus [6],6
same,pIC50,Rattus norvegicus [7],6.49
same,SDL,Rattus norvegicus [8],57%
same,SDL,Rattus norvegicus [9],100%
same,SDL,Rattus norvegicus [10],88%
same,SDL,Rattus norvegicus [11],0%
same,SDL,Rattus norvegicus [12],0%
same,Activity,Rattus norvegicus [13],3
same,Activity,Rattus norvegicus [14],5
same,SDL,Rattus norvegicus [15],100%
same,pIC50,Rattus norvegicus [16],5.70
same,SDL,Rattus norvegicus [17],14%
same,Activity,Rattus norvegicus [18],3
same,Activity,Rattus norvegicus [19],6
same,pIC50,Rattus norvegicus [20],6.01
same,ED50,Rattus norvegicus [21],0.4 mg/kg
same,Activity,Rattus norvegicus [22],2
same,Activity,Rattus norvegicus [23],2
same,Activity,Rattus norvegicus [24],6
same,SDL,Rattus norvegicus [25],83%
same,SDL,Rattus norvegicus [26],17%
CCC(Cc1ccc2c(c1)OCO2)NC (configuration not stated),ED50,Rattus norvegicus [27],0.79 mg/kg
